Measurements taken from PMC3982714 (International Journal of Oncology, 2012).
Read-outs that look alike come from different tables or passages of the source.

Key:
[1] = cited from earlier work
[2] = Pharmacokinetics, HPLC analysis of plasma; type: in vivo, Fisher 344 rats
[3] = system: β-catenin; test: Western blot of β-catenin in nuclear extracts of HCT116 cells; type: cell-based, human
In short: (§1)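 HCT116 cells grown in RPMI-1640. Cytoplasmic and nuclear fractions prepared by lysis, with NP-40 added at a later step; supernatant taken as cytoplasm. Nuclei washed, then resuspended in extraction buffer and pelleted. Standard western blot. Probes: rabbit anti-phospho-p65 (Ser276) for p65; mouse anti-β-catenin for β-catenin.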

[4] = system: PGE2; test: PGE2 in culture media of LPS-stimulated macrophages by ELISA; type: cell-based, mouse; settings: RAW 264.7 macrophages, 130 μM for 12 h, then LPS 100 ng/ml overnight
In short: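 RAW 264.7 mouse macrophages grown in DMEM. 1.5×10⁶ cells pre-incubated 12 h with test compound at 130 μM, then stimulated with LPS 100 ng/ml overnight. PGE2 in culture media measured by ELISA. Mean ± SEM, ANOVA.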

[5] = system: NF-κB subunit p65; test: Immunofluorescent staining of phospho-p65 in colon sections of AOM rats; type: in vivo, rat; settings: AOM study, 40 weeks
In short: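 Colons from rats killed at week 40 were formalin-fixed and paraffin-embedded; 4 μm sections cut. Antigen retrieval by microwaving 15 min in 0.01 mol/l citrate, pH 6.0. Blocked with 5% donkey serum 30 min. Rabbit anti-phospho-p65 (Ser276) with mouse anti-β-catenin, or control IgG, applied overnight at 4°C. Fluorescent donkey secondaries 1 h at room temperature. Viewed by fluorescence microscopy.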

[6] = system: β-catenin; test: Immunofluorescent staining of β-catenin in colon sections of AOM rats; type: in vivo, rat; settings: AOM study, 40 weeks
[7] = system: AOM-induced colonic ACF and tumors; type: in vivo, Fisher 344 rats; settings: for Weight: average ± SE
In short: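 Male Fisher 344 rats, 3–4 weeks old, about 90 g, acclimated 1 week. AOM 15 mg/kg or saline given s.c. once weekly for 2 weeks. […] Rats weighed weekly. Week-20 colons formalin-fixed 24 h, stained with 0.2% methylene blue 3–5 min; ACF counted microscopically. Week-40 tumors counted; long and short diameters measured. Mean ± SEM, ANOVA.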

[8] = type: in vivo, Fisher 344 rats; settings: 7 days
In short: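 Male Fisher 344 rats, 8–9 weeks old, 7 per group. […] Killed by CO2 1 h after the last dose. Stomach, small intestine and colon inspected for ulcers under magnification, then formalin-fixed for histology. Heart, liver, lung and kidney collected for toxicity analysis.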

[9] = system: NF-κB subunit p65; test: Western blot of p65 in nuclear extracts of HCT116 cells; type: cell-based, human
In short: as §1

[10] = 20 weeks, saline, diet IBU 500 ppm or p-IBU 900 ppm
[11] = 40 weeks, saline, diet IBU 500 ppm or p-IBU 900 ppm

CC(C)Cc1ccc(C(C)C(=O)OCCN(C)C)cc1.Cl (stereo not drawn) [ibuprofen-O(CH2)2N(CH3)2HCl]
GI toxic side effects compared to the parent molecule [1]: decreased

CC(Cc1ccc(C(C)C(=O)O)cc1)C(=O)O (stereo not drawn) [carboxy-ibuprofen]
plasma level of metabolite ([2]; 20 weeks (first value)): 3000 nM
plasma level of metabolite ([2]; 40 weeks): 3000 nM

CC(C)Cc1ccc(C(C)C(=O)O[C@@H]2O[C@H](C(=O)O)[C@@H](O)[C@H](O)[C@H]2O)cc1 (stereo partly drawn) [ibuprofen-glucuronide]
plasma level of metabolite ([2]; 20 weeks (first value)): 1000 nM
plasma level of metabolite ([2]; 40 weeks): 1000 nM

CC(C)Cc1ccc(C(C)C(=O)NCC(=O)O)cc1 (stereo not drawn) [ibuprofen-NHCH2COOH]
GI toxic side effects compared to the parent molecule [1]: decreased

CC(C(=O)O)c1ccc(C(O)C(C)C)cc1 (stereo not drawn) [1-OH-ibuprofen]
plasma level of metabolite ([2]; 20 weeks (first value)): 4000 nM
plasma level of metabolite ([2]; 40 weeks): undetectable

CC(C(=O)O)c1ccc(CC(C)(C)O)cc1 (stereo not drawn) [2-OH-ibuprofen]
plasma level of metabolite ([2]; group fed a diet of ibuprofen): 99000 nM
plasma level of metabolite ([2]; group fed a diet of p-ibuprofen): 102000 nM

CC(C)Cc1ccc(C(C)C(=O)O)cc1 (stereo not drawn) [ibuprofen, Ibuprofen]
β-catenin levels in nuclear extracts compared to vehicle-treated control [3]: markedly decreased
suppression of PGE2 production compared to LPS-treated control [4]: 84.1%
effect on phosphorylation of p65 (NF-κB activation) [5]: not ibuprofen inhibited
effect on AOM-induced β-catenin cytoplasmic accumulation and nuclear translocation [6]: reduced
Weight ([7]; 20 weeks, AOM, diet IBU 500 ppm or p-IBU 900 ppm): 406±118.91
ACFs (ACF multiplicity) [7, 10]: 0
Tumors [7, 10]: 0
Weight [7, 10]: 416±6.11
Weight ([7]; 40 weeks, AOM, diet IBU 500 ppm or p-IBU 900 ppm): 432±8.84
ACFs [7, 11]: 0
Tumors (tumor multiplicity) [7, 11]: 0
Weight [7, 11]: 431±15.43
reduction of the multiplicity of ACF compared with vehicle ([7]; week 20, AOM rats, diet ibuprofen 500 ppm or p-ibuprofen 900 ppm): 37.9%
reduction of the multiplicity of colon tumors compared with vehicle ([7]; week 40, AOM rats, diet ibuprofen 500 ppm or p-ibuprofen 900 ppm): 56.6%
rats with stomach ulceration ([8]; ibuprofen 670 mg/kg by gavage, 7 rats): 85.7%
ulceration in stomach or intestine ([8]; low dose by gavage): did not lead to ulceration
nuclear translocation of the NF-κB subunit p65 (NF-κB activation) [9]: inhibitory effect was not observed
